Experimental findings from ChEMBL document CHEMBL3244304, “Correlation of biological activity and high-pressure liquid chromatographic retention index for a series of propranolol, barbiturate, and anthranilic acid analogues” (J Med Chem, 1979) are described below.

The nature of series [1]: Octanol-water partition coefficient, log P of nonionized form of compound. The format is physicochemical.
Series [2] in a line: Retention index of the compound by HPLC method. The format is physicochemical.
The species entered for another series is Oryctolagus cuniculus. In words: Hypnotic activity in rabbit. The class given is functional. The method, boiled down:
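Rabbits; value expressed as negative log of the minimum effective dose (mol/kg).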

The nature of series [3]: Octanol-buffer partition coefficient, log P of the compound at pH 8.0 by ultraviolet spectroscopy. The class given is physicochemical. A digest of the protocol: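 Drug distributed between an octanol phase and an aqueous buffer at pH 8.0, the same way as the pH 7.0 phosphate-buffer method. Drug in each phase quantified by ultraviolet spectroscopy, and the log of the octanol/buffer distribution ratio was reported.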

Series [4] in a line: Inhibition of Arbacia egg cell division. The format is functional. The method, boiled down:
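Arbacia egg cell division; value expressed as negative log of the molar drug concentration needed to reduce cell division 50%.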

Turning to `CN1C(=O)NC(=O)C(C)(C2=CCCCC2)C1=O` (centres undefined) [HEXOBARBITAL], the logP (as a rule, the decadic logarithm of the partition coefficient of the neutral form, usually between octanol and water) in series [1] stood at 1.92. Besides, in series [2], the Retention_index was 648.
For `CCC1(CC)C(=O)NC(=O)N(C)C1=O` [METHARBITAL], in series [1], the logP was 1.21. In series [2], this compound yielded a Retention_index of 532.
Regarding `CCC1(C2=CCCCC2)C(=O)NC(=O)NC1=O` [CYCLOBARBITAL], the logP in series [1] is 1.86. The compound further had a Retention_index in series [2] of 604.
The compound `CCC1(CC)C(=O)NC(=O)NC1=O` [BARBITAL] showed a logP in series [1] of 0.65. Moreover, the Retention_index in series [2] was 423. The same compound gave a pMED in the series filed under Oryctolagus cuniculus of 3.09.
On to `Cc1ccc(S(=O)(=O)Nc2ccccc2C(=O)O)cc1`, for which the Retention_index in series [2] is given as 606. Further, the logD – broadly, lipophilicity at a set pH, counting ionised and neutral species – in series [3] was determined as 0.05.
As to `O=C1CC(=O)NC(=O)N1` [BARBITURIC ACID], in series [1], the logP was -1.35. Further, in series [2], the Retention_index is given as 53.
With `CCC1(c2ccccc2)C(=O)NC(=O)NC1=O` [PHENOBARBITAL], the Retention_index in series [2] is recorded as 523.
In series [2], `O=C(O)c1ccccc1NS(=O)(=O)c1ccc(F)cc1` showed a Retention_index of 565. Also, the logD in series [3] stood at 0.03.
`C=CCC1(C(C)C)C(=O)NC(=O)NC1=O` [APROBARBITAL] returned a logP in series [1] of 1.15. The Retention_index in series [2] was found to be 552. Moreover, the pMED in the series listed under Oryctolagus cuniculus worked out at 3.6.
The compound `C=CCC1(CC(C)C)C(=O)NC(=O)NC1=O` [BUTALBITAL] registered a logP in series [1] of 1.45. The compound also gave a Retention_index in series [2] of 616.
In series [1], `CCCCC1(CC)C(=O)NC(=O)NC1=O` [BUTETHAL] returned a logP of 1.65. Moreover, in series [2], the Retention_index came out at 610. The compound further showed a pED50 in series [4] of 2.4. The pMED in the series filed under Oryctolagus cuniculus is on record as 3.72.
In turn, `C=CCC1(C(C)CCC)C(=O)NC(=O)NC1=O` (centres undefined) [SECOBARBITAL] returned a logP in series [1] of 2.15. The same compound registered a Retention_index in series [2] of 728. The pMED in the series listed under Oryctolagus cuniculus came to 4.2.
For `CCCC(C)C1(CC)C(=O)NC(=S)NC1=O` (centres undefined) [THIOPENTAL], in series [1], the logP came to 3. This compound also displayed a Retention_index in series [2] of 732.
For the compound `CCC(C)C1(CC)C(=O)NC(=O)NC1=O` (centres undefined) [BUTABARBITAL], the logP in series [1] is 1.45. This compound returned a Retention_index in series [2] of 600. In the series listed under Oryctolagus cuniculus, this compound showed a pMED of 3.63.
`O=C(O)c1ccccc1NS(=O)(=O)c1ccc(Br)cc1` yielded a Retention_index in series [2] of 678. Moreover, in series [3], the logD worked out at 0.83.
Taken in the same sequence, the figures for `O=C(O)c1ccccc1NS(=O)(=O)c1ccc([N+](=O)[O-])cc1` were 586 and -0.03.
In series [2], `O=C(O)c1ccccc1NS(=O)(=O)c1ccc(Cl)cc1` showed a Retention_index of 656. For the same compound, in series [3], the logD was 0.54.
As to `C=CCC1(C(C)CCC)C(=O)N=C(S)NC1=O` (centres undefined) [THIAMYLAL], in series [1], the logP was found to be 3.2. In series [2], this compound came in with a Retention_index of 760.
With `O=C(O)c1ccccc1NS(=O)(=O)c1ccccc1`, the Retention_index in series [2] is recorded as 530. Besides, in series [3], the logD was -0.46.
Turning to `C=CCC1(C(C)C#CCC)C(=O)N=C(O)N(C)C1=O` (centres undefined) [METHOHEXITAL], the logP in series [1] came to 2.19. This compound registered a Retention_index in series [2] of 776.
For the compound `CCC1(CCC(C)C)C(=O)NC(=O)NC1=O` [AMOBARBITAL], in series [1], the logP was determined as 1.95. The Retention_index in series [2] is 681.
`CCCC(C)C1(CC)C(=O)NC(=O)NC1=O` (centres undefined) [PENTOBARBITAL]: the logP in series [1] stood at 1.95. In series [2], this compound came in with a Retention_index of 686.
